According to ChEMBL document CHEMBL1139095, “Butyl 2-(4-[1.1'-biphenyl]-4-yl-1H-imidazol-2-yl)ethylcarbamate, a potent sodium channel blocker for the treatment of neuropathic pain” (Bioorg Med Chem Lett, 2007):
pIC50: −log10 of the molar value. Calls of active or inactive are those of the source.

Key:
[1] = Displacement of [3H]BTX from sodium channel in rat cerebral cortex synaptosomal membrane; assay type: tissue-based
SH-SY5Y = assay: Cytoprotection against vetratridine-induced cytotoxicity in human SH-SY5Y cells; assay type: functional, cell-based
Outline: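 SH-SY5Y neuroblastoma cells were seeded 24 h ahead and pre-incubated 20 min with compound. They were then exposed 3 h to veratridine plus 1 mM ouabain, and the medium was swapped for 10% alamar blue for 18–24 h. Absorbance was read at 570/620. Percent cell injury was calculated from blank-corrected OD. IC50 (concentration halving injury) was extrapolated from dose–response graphs; triplicate means, two experiments.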

Rattus norvegicus [2] = assay: Antihyperalgesic effect in carrageenan-induced rat hyperalgesia model at 10 mg/kg, ip; assay type: functional, organism-based; set-up: dose 10 mg/kg
Outline: (§1)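 Compound or vehicle was given ip 30 min before paw withdrawal threshold was measured to mechanical stimulus (Randall–Selitto). Carrageenan model: inflamed versus contralateral paw. CCI model: injured versus non-injured paw. Groups of n = 4–6 were compared with vehicle by two-sided Student/Dunnett test; mean ± SEM.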

Rattus norvegicus [3] = assay: Protective activity against chronic constriction injury-induced rat neuropathic pain model at 30 mg/kg, ip; assay type: functional, organism-based; set-up: dose 30 mg/kg; outline: as §1
Rattus norvegicus [4] = assay: Antihyperalgesic effect in carrageenan-induced rat hyperalgesia model at 30 mg/kg, ip; assay type: functional, organism-based; set-up: dose 30 mg/kg; outline: as §1

| Compound | pIC50 [1] | pIC50 (SH-SY5Y) | also measured |
| --- | --- | --- | --- |
| CCCCOC(=O)NCCc1nc(-c2ccc(F)cc2)c[nH]1 | 6.00 | – | – |
| O=C(NCCc1nc(-c2ccc(-c3ccccc3)cc2)c[nH]1)OC1CCCC1 | 7.28 | 6.06 | – |
| CC(C)(C)OC(=O)NCCc1nc(-c2ccc(-c3ccccc3)cc2)c[nH]1 | 7.19 | – | – |
| CC(C)(C)COC(=O)NCCc1nc(-c2ccc(-c3ccccc3)cc2)c[nH]1 | 6.43 | – | – |
| CCCCOC(=O)NCCc1nc(-c2ccc(CC)cc2)c[nH]1 | 7.02 | 5.49 | – |
| CCCCOC(=O)NCCc1nc(-c2ccc(Br)cc2)c[nH]1 | 6.68 | 6.05 | – |
| CC(C)(C)OC(=O)NCCCc1nc(-c2ccc(-c3ccccc3)cc2)c[nH]1 | 6.74 | – | – |
| CCCOC(=O)NCCc1nc(-c2ccc(-c3ccccc3)cc2)c[nH]1 | 7.07 | – | – |
| CCCCOC(=O)NCCc1nc(-c2ccc(C(F)(F)F)cc2)c[nH]1 | 6.34 | – | – |
| CCCCOC(=O)NCCc1nc(-c2ccc(CCC)cc2)c[nH]1 | 7.21 | 5.40 | – |
| CCOC(=O)NCCc1nc(-c2ccc(-c3ccccc3)cc2)c[nH]1 | 7.15 | – | – |
| CC(C)(C)OC(=O)NCc1nc(-c2ccc(-c3ccccc3)cc2)c[nH]1 | 6.84 | – | – |
| COC(=O)NCCc1nc(-c2ccc(-c3ccccc3)cc2)c[nH]1 | 6.55 | – | – |

Compounds with a higher pIC50 [1], results first:

| pIC50 [1] | Compound | pIC50 (SH-SY5Y) | also measured |
| --- | --- | --- | --- |
| 7.59 | O=C(NCCc1nc(-c2ccc(-c3ccccc3)cc2)c[nH]1)OC1CCCCC1 | 6.19 | – |
| 8.15 | CCCCOC(=O)NCCc1nc(-c2ccc(C3CCCCC3)cc2)c[nH]1 | – | – |
| 7.85 | CCCCOC(=O)NCCc1nc(-c2ccc(N3CCCC3)cc2)c[nH]1 | 5.95 | – |
| 7.82 | CCCCCCOC(=O)NCCc1nc(-c2ccc(-c3ccccc3)cc2)c[nH]1 | 6.17 | – |
| 7.39 | CCCCOC(=O)NCCc1nc(-c2ccc(CC(C)C)cc2)c[nH]1 | 6.12 | – |
| 7.68 | O=C(NCCc1nc(-c2ccc(-c3ccccc3)cc2)c[nH]1)OCC1CCCCC1 | 6.15 | – |
| 7.49 | CCCCOC(=O)NCCc1nc(-c2ccc(-c3ccccc3)cc2)c[nH]1 | 6.64 | Activity (Rattus norvegicus [2]): Active; Activity (Rattus norvegicus [3]): Active; Activity (Rattus norvegicus [4]): Active |
| 7.59 | CC(C)COC(=O)NCCc1nc(-c2ccc(-c3ccccc3)cc2)c[nH]1 | 6.21 | – |
